Measurements as given in ChEMBL document CHEMBL4390704, “1-Aryl-3-(4-methoxybenzyl)ureas as potentially irreversible glycogen synthase kinase 3 inhibitors: Synthesis and biological evaluation” (Bioorg Med Chem Lett, 2019).
Active and inactive are the calls of the source. The rule behind the calls is not given here.

The molecules below were run against T1, Glycogen synthase kinase-3 beta (Homo sapiens, UniProt P49841) (assay: Inhibition of recombinant human GSK3beta using prephosphorylated peptide as substrate measured after 30 mins by Kinase-glo luminescence assay).
Target sequence in this assay (P49841 whole entry): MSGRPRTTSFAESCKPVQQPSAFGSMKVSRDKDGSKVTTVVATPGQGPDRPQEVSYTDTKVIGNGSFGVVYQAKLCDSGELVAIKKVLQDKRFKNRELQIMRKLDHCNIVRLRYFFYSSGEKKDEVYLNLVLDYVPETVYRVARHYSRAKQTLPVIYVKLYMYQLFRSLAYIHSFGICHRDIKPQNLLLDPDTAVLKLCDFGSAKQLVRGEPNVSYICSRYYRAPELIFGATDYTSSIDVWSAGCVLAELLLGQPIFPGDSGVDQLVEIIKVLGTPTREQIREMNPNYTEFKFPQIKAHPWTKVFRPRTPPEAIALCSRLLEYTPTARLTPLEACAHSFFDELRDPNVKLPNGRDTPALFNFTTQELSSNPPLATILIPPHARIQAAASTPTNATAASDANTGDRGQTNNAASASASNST

SMILES	IC50 [µM]
C=CC(=O)Nc1ccc2nc(NC(=O)NCc3ccc(OC)cc3)sc2c1	> 10
C=CC(=O)Nc1ccc2nc(NC(=O)NCc3ccc(OC)cc3)[nH]c2c1	> 10
COc1ccc(CNC(=O)Nc2nc3ccc(C#N)cc3s2)cc1	0.11
C=CC(=O)c1ccc2nc(NC(=O)NCc3ccc(OC)cc3)[nH]c2c1	1.82
COc1ccc(CNC(=O)Nc2nc3ccc(C#N)cc3[nH]2)cc1	0.086
C#CC(=O)c1ccc2nc(NC(=O)NCc3ccc(OC)cc3)[nH]c2c1	2.47
COc1ccc(CNC(=O)Nc2nc3ccc(C(=O)CBr)cc3[nH]2)cc1	0.13
COc1ccc(CNC(=O)Nc2nc3ccc(C(C)=O)cc3[nH]2)cc1	0.26

Results, then the molecule that gave them:

IC50 [µM]	SMILES
4.21	C#CC(=O)c1ccc2nc(NC(=O)NCc3ccc(OC)cc3)sc2c1
0.77	COc1ccc(CNC(=O)Nc2nc3ccc(C(=O)CBr)cc3s2)cc1
4.05	C=CC(=O)c1ccc2nc(NC(=O)NCc3ccc(OC)cc3)sc2c1
2.26	COc1ccc(CNC(=O)Nc2nc3ccc(C(C)=O)cc3s2)cc1

These molecules were tested against T1, Glycogen synthase kinase-3 beta (assay: Time-dependent irreversible inhibition of recombinant human GSK3beta at 0.05 to 0.1 uM using prephosphorylated peptide as substrate by Kinase-glo luminescence assay).
Summary of the method: (§1)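 Inhibitor pre-incubated with GSK-3β for varying lengths of time before the kinase reaction. Inhibition is expressed as percentage inhibition at each pre-incubation time.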
Target sequence in this assay (P49841 whole entry, looked up): as the sequence (P49841 whole entry) above

TDI	SMILES
Active	COc1ccc(CNC(=O)Nc2nc3ccc(C#N)cc3[nH]2)cc1

What follows are molecules tested against T1, Glycogen synthase kinase-3 beta (assay: Time-dependent irreversible inhibition of recombinant human GSK3beta at 0.05 to 0.2 uM using prephosphorylated peptide as substrate by Kinase-glo luminescence assay).
Summary of the method: as §1
Target sequence in this assay (P49841 whole entry, looked up): as the sequence (P49841 whole entry) above

TDI	SMILES
Active	COc1ccc(CNC(=O)Nc2nc3ccc(C(=O)CBr)cc3[nH]2)cc1
